# Screens (PubChem)
# Rows were chosen to be rich in hits. Some 2.3% of all compounds tested hit in one or more screens of this group.
# NR2E3 ag-1: human photoreceptor-specific nuclear receptor agonism; CHO-S Gal4-NCOR/VP16-NR2E3 two-hybrid, luciferase; inhibition of corepressor binding, % at 3.98 µM; AID 602229; 360,000 compounds, 0.35% hits;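 active = inhibition above the mean of all tested compounds plus 3 SD, cut at about 70% in these data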;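 note: 0% = DMSO with NR2E3 transfected cells and 100% = cells lacking NR2E3 construct; higher means lower luciferase signal from less NR2E3 corepressor binding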
# NR2E3 ag-2: NR2E3 (human) agonism; Q9Y5X4; GST-NR2E3/biotin-RetCOR TR-FRET, 1536-well; inhibition of corepressor binding, % at 4.78 µM; 320,000 compounds, 0.12% hits; AID 2300;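 active = percent inhibition above the cutoff of mean plus 3 SD of all tested compounds, set per screening campaign, cut at about 20% in these data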;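 note: 0% = DMSO wells and 100% = biotin wells as full block of FRET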
#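 System: GST-tagged NR2E3 plus biotinylated RetCOR corepressor; Buffer or medium: pH 7.5 Tris-based buffer; Probe or stimulus: RetCOR corepressor, biotinylated, 7 nM; Doses: compound at 4.8 µM, single dose; Schedule: 5 h incubation at 4 °C; Technique: time-resolved FRET; Evaluation: percent inhibition of TR-FRET ratio; Replication: one well per compound, singlicate testing.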
# COUP-TFII inh: NR2F2 (human) inhibition, primary screen. HEK293T NGFI-A luciferase reporter, luminescence. 370,000 compounds, 0.7% hits. P24468. inhibition, % at 8.6 µM;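 active = inhibition above a per-plate cutoff, mean inhibition of test wells between control levels plus 3 SD, cut at about 38% in these data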;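 note: cells cotransfected with COUP-TFII expression vector driving the NGFI-A reporter; 0% = median of COUP-TF2 test wells and 100% = reporter-only cells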
# CHT inh: inhibitors of human choline transporter CHT; Q9GZV3; CHT-expressing cells, membrane potential dye, choline response; active compounds read low; B-score at 10 µM; 310,000 compounds, 0.86% hits;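 active = B-score over 3 SD under the library average, and starting fluorescence ratio not unusually high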;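 note: choline stimulus applied at its EC90 after an EC20 pre-addition; B-score computed on integrated fluorescence ratio after choline addition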
# Target sequence (Q9GZV3 whole entry, looked up): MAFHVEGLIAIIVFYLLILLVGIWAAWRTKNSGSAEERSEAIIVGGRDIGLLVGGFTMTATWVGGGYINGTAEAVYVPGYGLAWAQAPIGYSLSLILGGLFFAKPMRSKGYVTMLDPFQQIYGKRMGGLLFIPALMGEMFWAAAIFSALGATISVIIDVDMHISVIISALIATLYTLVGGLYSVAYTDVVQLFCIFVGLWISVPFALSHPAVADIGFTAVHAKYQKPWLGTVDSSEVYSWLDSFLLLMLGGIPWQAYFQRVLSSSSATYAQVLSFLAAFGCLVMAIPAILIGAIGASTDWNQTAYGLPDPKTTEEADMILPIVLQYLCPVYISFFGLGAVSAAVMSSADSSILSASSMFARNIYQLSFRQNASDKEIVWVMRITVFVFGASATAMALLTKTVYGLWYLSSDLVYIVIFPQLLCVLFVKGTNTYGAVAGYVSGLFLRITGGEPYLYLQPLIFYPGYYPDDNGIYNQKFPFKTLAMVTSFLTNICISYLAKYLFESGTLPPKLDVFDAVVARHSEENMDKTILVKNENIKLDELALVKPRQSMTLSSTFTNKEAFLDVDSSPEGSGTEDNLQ
# CHT PAM: allosteric activators of human choline transporter CHT; CHT-expressing cells, membrane potential dye, choline EC20; active compounds read high; LV-AA mutant CHT in HEK293 cells; B-score at 10 µM; 310,000 compounds, 0.49% hits;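 active = initial fluorescence not abnormally high and integrated response B-score, plate-corrected, over 3 SD above library mean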
# GalR3 antagonist: blocks the human galanin receptor 3; HEK293 GalR3-CNG cAMP membrane potential fluorescence; galR3 body fused to GalR1 C-terminus; AID 651719; 360,000 compounds, 0.44% hits; inhibition, % at 3 µM; O60755;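 active = inhibition above the screen-wide average plus 3 SD, cut at about 13% in these data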;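 note: forskolin and galanin both at EC90 stimulate the cells; cAMP rise reported by CNG channel membrane potential dye signal; 0% = forskolin plus galanin with DMSO and 100% = forskolin alone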
# CHT act confirm: human CHT activation, confirmatory screen | CHT-expressing cells, membrane potential dye fluorescence (FDSS); % of choline EC20–EC90 response window; HEK293 expressing CHT LV-AA mutant; choline added at its EC20 | 2,500 compounds, 91% hits | shares compounds with CHT PAM | activation, % at 10 µM;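 active = primary screen active, with duplicate mean activation above negative control mean plus 3 SD, cut at about 11% in these data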
# HEK293 MP dye: CHT activator counter-screen hit in parental HEK293 cells; membrane potential dye fluorescence (FDSS); measured after EC20 choline addition; AID 623908; ratio readout change at 10 µM, hits read low; shares compounds with CHT PAM; 2,500 compounds, 62% hits;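 active = duplicate-averaged ratio beyond 3 SD from buffer wells, up or down, though filed actives are nearly all decreases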
# NR2E3 ag conf: confirmation of human NR2E3 agonists | AID 624378 | CHO-S mammalian two-hybrid NR2E3-NCOR, luciferase luminescence | inhibition, % at 3.98 µM | shares compounds with NR2E3 ag-1 | 2,300 compounds, 51% hits;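 active = average inhibition above a cutoff equal to the mean inhibition of all tested compounds plus one SD, cut at about 70% in these data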;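 note: 0% = DMSO in NR2E3 cells and 100% = DMSO in cells lacking NR2E3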
# VP16 counter: reduces GAL4-VP16 reporter signal in NR2E3 counterscreen; 2,300 compounds, 29% hits; AID 624379; CHO-S GAL4-VP16 luciferase reporter, luminescence; shares compounds with NR2E3 ag-1; inhibition, % at 3.98 µM;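 active = mean inhibition above a cutoff equal to the average over all tested compounds plus one standard deviation, cut at about 70% in these data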;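 note: luciferase from a UAS reporter driven by GAL4-VP16 transactivation; 0% = DMSO with VP16-transfected cells and 100% = DMSO with cells lacking VP16; higher means less reporter light so more repression of VP16 activity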
# GalR3 antag conf: confirmation of human galanin receptor 3 antagonists. shares compounds with GalR3 antagonist. HEK293 GalR3 CNG cAMP biosensor, membrane potential fluorescence; galR3 fused to GalR1 carboxy tail; challenged with forskolin and galanin at EC90. inhibition, % at 3 µM. 1,600 compounds, 59% hits;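 active = inhibition above the primary screen's cutoff, the mean inhibition of all screened compounds plus 3 SD, cut at about 13% in these data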;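 note: 0% = forskolin plus galanin and 100% = forskolin alone with DMSO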
# HEK-CNG parental: acts as nonspecific agonist in parental HEK-CNG cells; shares compounds with GalR3 antagonist; HEK293-CNG parental cells, cAMP membrane potential fluorescence; normalised: DMSO wells 0%, forskolin wells 100%; activation, % at 3 µM; 1,600 compounds, 10% hits; AID 652268; in the data active = activation above about 1.3%
# VP16 Luc counter: counter-screen for COUP-TFII antagonists: inhibitors of VP16 | 2,500 compounds, 25% hits | HEK293 Gal4-VP16 luciferase reporter, luminescence | AID 687007 | inhibition, % at 8.5 µM | shares compounds with COUP-TFII inh; in the data active = inhibition above about 13%
# NR2F2 inh conf: confirmation of human COUP-TFII (NR2F2) inhibitors | shares compounds with COUP-TFII inh | HEK293 NGFI-A luciferase reporter, luminescence | inhibition, % at 8.5 µM | 2,500 compounds, 45% hits | AID 687008;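 active = mean inhibition over three repeats above a set limit taken from the earlier primary screen, cut at about 38% in these data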;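 note: 100% = cells given the luciferase reporter alone without the COUP-TF2 vector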
# Active calls of the source: *; i = inactive; x = not tested or not shown.
SMILES,NR2E3 ag-1,NR2E3 ag-2,COUP-TFII inh,CHT inh,CHT PAM,GalR3 antagonist,CHT act confirm,HEK293 MP dye,VP16 Luc counter,NR2F2 inh conf,others
COc1ccc2cc(C(C)C(=O)Nc3cccc(S(=O)(=O)N(C)C)c3)ccc2c1 (stereo not given),48,4,6,i,i,-7,x,x,x,x,NR2E3 ag conf=32;VP16 counter=42
CCN1/C(=C/c2ccc3cccc(C)c3[n+]2CC)Sc2ccccc21,86*,-6,74*,i,i,49*,12*,i,19*,66*,NR2E3 ag conf=97*;VP16 counter=85*;GalR3 antag conf=45*;HEK-CNG parental=10*
CCOc1ccc(-n2c(-c3ccccc3)c[n+]3c2CCCCC3)cc1,-11,0,67*,i,13*,51*,44*,i,8,49*,GalR3 antag conf=78*;HEK-CNG parental=1
Cc1ccc(C(=O)Nc2sc(C)c(-c3ccccc3)c2C(N)=O)cc1[N+](=O)[O-],54,1,56*,i,i,-4,x,x,27*,84*,NR2E3 ag conf=56;VP16 counter=16
CCOC(=O)C1CCN(c2cc(C)nc3ccc(OC)cc23)CC1,-20,0,42*,i,7.8*,-8,42*,-72*,2,7,
CN(C)c1ccc(/C=C/c2cc[n+](C)cc2)cc1,1,11,41*,i,6.5*,3,34*,i,-15,15,
CCn1c2ccccc2c2cc(NC(=O)COc3ccc(OC)cc3)ccc21,-7,3,5,i,i,-4,x,x,x,x,
Cc1ccccc1Cn1cc(CN2[C@@H](CC(C)C)COc3cccc(F)c3S2(=O)=O)nn1,x,x,-4,x,x,x,x,x,x,x,
Cc1nc2ccc(S(=O)(=O)NCC(=O)N(C)Cc3ccccc3F)cc2s1,x,x,-51,x,x,x,x,x,x,x,
CCCOc1ccc(Cn2cnc3ccccc32)cc1,56,-4,38*,i,i,-5,x,x,-17,20,NR2E3 ag conf=78*;VP16 counter=59
O=C(c1cc(C2CC2)on1)N(C1CCCCC1)C1CCOCC1,x,x,17,x,x,x,x,x,x,x,
Cc1ccc(-c2nc(CSCC(=O)NCC3CCCO3)c(C)o2)cc1 (stereo not given),49,1,-9,i,i,-6,x,x,x,x,NR2E3 ag conf=62;VP16 counter=45
Cc1cc(C)nc(NC(N)=NCCc2c[nH]c3ccccc23)n1,10,-5,40*,i,8.6*,-8,60*,-61*,-6,13,
COC(=O)C[C@H]1CC[C@H]2[C@H](COc3ccc(NC(=O)C4CCOCC4)cc3C(=O)N2C)O1,x,x,-7,x,x,x,x,x,x,x,
